Data: ChEMBL document CHEMBL4130401, “Thalassosamide, a Siderophore Discovered from the Marine-Derived Bacterium Thalassospira profundimaris” (J Nat Prod, 2017)
Converted amounts (≈) assume the structure as drawn. The source made the active and inactive calls. The calls are words filed in the database; no cut-off is given here.

Key:
[1] = Metal chelating activity assessed as Fe3+-compound complex formation at 5 to 1280 uM after 3 hrs by chrome azural S assay
Outline: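 Modified CAS assay: CTAB–CAS–Fe(III) reagent in MES buffer pH 5.6 mixed 1:1 with compound or deferoxamine mesylate in water, final concentrations 1.28 mM to 5 μM; incubated 37 °C, 3 h; colour change judged visually or absorbance change recorded.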

Mus musculus = test: Toxicity in mouse at 80 to 160 mg/kg, ip administered as single dose; type: organism-based; details: in vivo
Pseudomonas aeruginosa [2] = test: Antibiofilm activity against Pseudomonas aeruginosa ATCC 27853 at 16 to 64 ug/ml in presence of gentamycin by crystal violet microtiter method; type: functional, organism-based
Pseudomonas aeruginosa [3] = test: Antibiofilm activity against Pseudomonas aeruginosa ATCC 27853 at 16 to 64 ug/ml by crystal violet microtiter method; type: functional, organism-based
Pseudomonas aeruginosa [4] = test: Antibacterial activity against Pseudomonas aeruginosa ATCC 27853 infected in mouse assessed as reduction in bacterial load in thigh at 80 to 160 mg/kg, ip administered as single dose measured after 6 hrs by time kill assay; type: functional, organism-based
Outline: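 Neutropenic murine thigh infection with P. aeruginosa grown, subcultured and quantified in Mueller-Hinton broth/agar; single intraperitoneal dose (80 or 160 mg/kg) given 1 h after infection; groups of two treated and two untreated mice euthanized at 0–6 h post-dose; thigh CFU counted; mean and standard deviation from four thighs of two mice.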

Escherichia coli = test: Antibacterial activity against Escherichia coli ATCC 25922 measured after 18 hrs by dilution susceptibility test; type: functional
Outline: (§1)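 Broth dilution MIC for aerobic bacteria; compound dissolved in DMSO, serially diluted to 10 concentrations (0.25–128 μg/mL); gentamicin positive control; triplicate; six untreated media controls per plate; 35 °C for 18 h; MIC = lowest concentration preventing visible growth.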

Pseudomonas aeruginosa [5] = test: Antibacterial activity against Pseudomonas aeruginosa ATCC 27853 measured after 18 hrs by dilution susceptibility test; type: functional; outline: as §1

Compound	Activity [1]	Activity (Mus musculus)	Activity (Pseudomonas aeruginosa [2])	Activity (Pseudomonas aeruginosa [3])	Activity (Pseudomonas aeruginosa [4])	MIC (Escherichia coli; ATCC 25922, 18 h) [µg/mL]	MIC (Pseudomonas aeruginosa [5]; ATCC 27853, 18 h) [µg/mL]	MIC (Escherichia coli) [µg/mL]	MIC (Pseudomonas aeruginosa [5]) [µg/mL]
CC(=O)N(O)CCCCCNC(=O)CCC(=O)N(O)CCCCCNC(=O)CCC(=O)N(O)CCCCCN	Active								
C[C@@H]1CC(=O)N(O)CCCC[C@@H](NC(=O)CCC(=O)O)C(=O)O[C@H](C)CC(=O)N(O)CCCC[C@@H](NC(=O)CCC(=O)O)C(=O)O[C@H](C)CC(=O)N(O)CCCC[C@@H](NC(=O)CCC(=O)O)C(=O)O1	Active	Non-Toxic	inactive	inactive	Active	64 (≈ 64.6 µM)	64 (≈ 64.6 µM)		
GENTAMICIN								4	4
